Laboratory results reported in paper PMC5363680 (Molecular Therapy. Nucleic Acids, 2017).

Tests used:
[1] = test system: luc2 gene in U87 MG-luc2 cells; experiment: luc2 gene downregulation after CPP-mediated siRNA delivery; type: cell-based, human; settings: MR30, 25 nM siRNA, 10% FBS media, 24 hr post treatment
Proteinase K = Proteinase K (Parengyodontium album, UniProt P06873); experiment: Proteinase K degradation of CPP/siRNA complexes, PicoGreen read-out; type: in vitro ADME; settings: PF6 at MR10, same charge ratio as other CPPs
Sequence of Proteinase K (P06873 106-384): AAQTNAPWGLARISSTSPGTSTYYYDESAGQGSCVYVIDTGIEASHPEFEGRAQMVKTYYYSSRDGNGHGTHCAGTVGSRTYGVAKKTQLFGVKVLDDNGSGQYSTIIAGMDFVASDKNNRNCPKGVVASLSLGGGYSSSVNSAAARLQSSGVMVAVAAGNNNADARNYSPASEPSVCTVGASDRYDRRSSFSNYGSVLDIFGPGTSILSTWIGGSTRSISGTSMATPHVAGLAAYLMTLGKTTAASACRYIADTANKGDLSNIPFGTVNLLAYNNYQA

proteinase = proteinase (Parengyodontium album, UniProt P06873); experiment: Coincubation of CPP with proteinase, peptide fragments by UPLC; type: in vitro ADME; settings: coincubation of CPP with the enzyme, 2 hr at 37°C, data not shown
Sequence of proteinase (P06873 106-384): as above

U87 cells [2] = experiment: Neutral red lyso-toxicity assay, serum-free conditions; type: cell-based, human; settings: reduced serum media, 6 hr, CPP and CPP/siRNA complexes at higher concentrations
In short: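 U87 cells grown 24 hr in serum-containing medium, then medium replaced by complexes or peptide diluted 1:10 in reduced-serum medium. Controls were untreated cells, 10 μM chloroquine and cell-free wells. Neutral red dye added and incubated 6 hr at 37°C, 5% CO2. Cells then washed with PBS, detection solution added for 10 min, absorbance read at 540 nm and normalized to controls.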

U87 cells [3] = experiment: LDH leakage; type: cell-based, human; settings: reduced serum media, 6 hr, complexes and free peptide at a higher concentration
In short: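 U87 cells grown 24 hr in serum-containing medium, then switched to serum-free conditions: medium removed and complexes or free peptide added, diluted 1:10 in medium. Controls were untreated cells, 0.1% Triton X-100 and cell-free wells. After 6 hr at 37°C, 5% CO2, LDH activity (CytoTox-ONE) was measured per kit protocol and normalized to controls.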

Question: Which results are given for Stearyl-AGYLLGKINLKALAALAKKIL-NH2 [PF6]?
Answer: downregulation of luc2 gene at MR30 [1]: 80%; stability to proteinase, times higher than with other tested CPPs (Proteinase K): 10–20 times; degradation of CPP by the proteinase (proteinase): lack of a considerable increase of detectable peptide fragments; Neutral red assay (lyso-toxicity) (U87 cells [2]): showed toxic and/or buffering effects; LDH leakage (U87 cells [3]): led to LDH leakage
